The source of these data is ChEMBL document CHEMBL2176922, “Benzofuroxane derivatives as multi-effective agents for the treatment of cardiovascular diabetic complications. Synthesis, functional evaluation, and molecular modeling studies” (J Med Chem, 2012).

The source made the active and inactive calls. The calls are words filed in the database; no cut-off is given here.

Assay [1] has as its system Liver. As to the kind of experiment: Induction of NO generation in Sprague-Dawley albino rat liver homogenate at 10^-4 M after 1 hr by Griess reaction. Type of assay: functional, tissue-based. In short, it runs like this:
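Rat liver rinsed in ice-cold sucrose buffer (100 mM K2HPO4, 1 mM EDTA, 1.15% KCl, 0.25 M sucrose, 0.1% EtOH, pH 7.4), homogenized 1/6 w/v, gauze-filtered, spun 600g 10 min at 0 °C to remove nuclei. Incubated with compound 1 h at 37 °C; nitrite measured by Griess reaction at 543 nm, given as % NO2− (mol/mol) relative to compound added. At least two determinations in triplicate.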

For assay [2], the species on record is Rattus norvegicus. Briefly: Inhibition of Aldehyde reductase in Sprague-Dawley albino rat at 100 uM. In short, it runs like this: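 Rat kidney ALR1 at 37 °C with 20 mM sodium D-glucuronate and 0.12 mM NADPH (stock levels), dialyzed enzyme, 0.1 M sodium phosphate pH 7.2; rate calibrated to 0.015 absorbance unit/min. NADPH oxidation followed at 340 nm; blank without substrate. Percent inhibition at 100 μM.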

The subject of assay [3] is Brain. As to the kind of experiment: Antioxidant activity in Sprague-Dawley albino rat brain homogenate assessed as inhibition of hydroxyl radical dependent lipoperoxidation measuring malondialdehyde production at 100 uM after 30 mins by TBARS assay. Type of assay: functional, tissue-based. In short, it runs like this: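 Rat brain homogenized 10% (w/v) in phosphate buffer pH 7.4; 100 μL homogenate with 20 μM FeCl3 and 100 μM ascorbic acid (final), test compound at 100 μM final, 1 mL, 30 min at 37 °C. TBA/HCl added, boiled 10 min, n-butanol extraction, A532; TBARS as nmol MDA per 10 mg wet tissue vs tetramethoxypropane standard curve. At least two determinations in triplicate.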

In assay [4] the target is Aldo-keto reductase family 1 member B1 (Rattus norvegicus, UniProt P07943). Briefly: Inhibition of Sprague-Dawley albino rat lens ALR2 by spectrophotometry. The assay is classed as tissue-based, Lens of camera-type eye.
Assay [5] deals with Aldo-keto reductase family 1 member B1 (Rattus norvegicus) (UniProt P07943). As to the kind of experiment: Ratio of KM07100 IC50 to compound IC50 for Sprague-Dawley albino rat lens ALR2. Type of assay: tissue-based. The settings on record: Lens of camera-type eye.

`O=[N+]([O-])c1cccc(COc2ccc3c(c2)no[n+]3[O-])c1` gave an Activity in assay [1] of 2%. The compound further gave an inhibition in assay [2] of 5%. Moreover, the inhibition entry in assay [3] is “Active”. In assay [4], this compound showed an IC50 of 460 nM.
As for `[O-][n+]1onc2cc(OCCc3ccccc3)ccc21`, in assay [1], the Activity is 2%. For the same compound, the inhibition in assay [2] was 11%. Also, the inhibition result in assay [3] was “Active”. Moreover, in assay [4], the IC50 amounted to 5900 nM.
Compound `O=S(=O)(Oc1ccc2nonc2c1)c1ccc(Cl)s1` came in with an inhibition in assay [2] of 20%.
As to `[O-][n+]1onc2cc(OCc3ccc(C(F)(F)F)cc3)ccc21`, the Activity in assay [1] was 2%. This compound also yielded an inhibition in assay [2] of 14%. The inhibition result in assay [3] is “Active”. The compound also yielded an IC50 in assay [4] of 1940 nM.
The like results for `Cc1ccc(COc2ccc3c(c2)no[n+]3[O-])cc1` were, in that order, 2%, 24%, “Active” and 830 nM.
Regarding `[O-][n+]1onc2cc(OCc3ccc(F)cc3)ccc21`, the result in assay [1] was inactive. In addition, the inhibition entry in assay [2] is “inactive”. Further, the inhibition result in assay [3] was “Active”. The compound also showed an IC50 in assay [4] of 820 nM.
On to `[O-][n+]1onc2cc(OCc3ccc4ccccc4c3)ccc21`, for which the Activity in assay [1] came out at 2%. In addition, in assay [2], the inhibition was found to be 35%. In addition, in assay [3], the inhibition result is “Active”. This compound came in with an IC50 in assay [4] of 1430 nM.
As to `[O-][n+]1onc2cc(OCc3ccc(Cl)cc3)ccc21`, the Activity in assay [1] turned out to be 2%. The inhibition in assay [2] is 19%. Further, the inhibition result in assay [3] is “Active”. Also, the half-inhibitory concentration (IC50) in assay [4] is 920 nM.
In assay [1], `[O-][n+]1onc2cc(OCc3ccccc3)ccc21` returned an Activity of 2%. The inhibition in assay [2] was 26%; in assay [3] it was 50%. The compound also had a 50% inhibitory concentration (IC50) in assay [4] of 990 nM. Also, the Ratio IC50 in assay [5] came out at 36.
With `COc1ccc(COc2ccc3c(c2)no[n+]3[O-])cc1`, the Activity in assay [1] was determined as 2%. Also, in assay [2], the inhibition entry is “inactive”. Moreover, the inhibition result in assay [3] was “Active”. For the same compound, the IC50 in assay [4] came to 4520 nM.
For `[O-][n+]1onc2cc(OCc3nc4ccccc4s3)ccc21`, the result in assay [1] was inactive. This compound also showed an inhibition in assay [2] of 38%. Also, the inhibition result in assay [3] was “Active”. 420 nM corresponded to half-maximal inhibition in assay [4] (IC50).
`[O-][n+]1onc2cc(OCc3ccc(Br)cc3)ccc21` registered an Activity in assay [1] of 2%. The compound also showed an inhibition in assay [2] of 19%. Besides, the inhibition result in assay [3] was “Active”. In assay [4], this compound yielded an IC50 of 7360 nM.
`Cc1c(C)c2c(c(C)c1O)CC[C@@](C)(CCC[C@H](C)CCC[C@H](C)CCCC(C)C)O2`: in assay [3], the inhibition entry is “Active”.
`[O-][n+]1onc2cc(OCc3ccc(Br)cc3F)ccc21`: the result in assay [1] was inactive. Besides, the inhibition entry in assay [2] is “inactive”. Also, the inhibition entry in assay [3] was “Active”. Further, half-maximal inhibition in assay [4] (IC50) was put at 1410 nM.
